This is a sample that favours compounds with a hit; in the whole collection about 2.7% have one here.
GSTO1 counter: blocks human GSTO1 in RBBP9 counter-screen; hit rate 1.1% among 300,000; inhibition, % at 5.96 µM; recombinant GSTO1, activity-based probe fluorescence polarization; P78417;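 active = inhibition above the campaign mean inhibition plus 3 SD, cut at about 35% in these data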;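 note: 0% = GSTO1-1 with DMSO and 100% = wells lacking GSTO1-1 enzyme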
SIAE primary: blocks human sialic acid acetylesterase; SIAE FP-Rh probe binding, fluorescence polarization; inhibition, % at 9.66 µM; hit rate 0.69% among 370,000;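 active = inhibition above a cutoff: mean of compounds within the control limits plus 3 SD of those, cut at about 17% in these data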;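 note: 0% = plate median of compound wells and 100% = probe without SIAE protein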
RBBP9 inhibitor: inhibitors of human serine hydrolase RBBP9 | O75884 | inhibition, % at 7.94 µM | recombinant RBBP9, FP-Rh probe fluorescence polarization | hit rate 0.2% among 220,000;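 active = inhibition above the campaign mean of all tested compounds plus 3 SD, cut at about 14% in these data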;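 note: plate controls were DMSO wells with RBBP9 for no effect and wells lacking RBBP9 protein for full effect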
Target sequence (O75884 whole entry, looked up): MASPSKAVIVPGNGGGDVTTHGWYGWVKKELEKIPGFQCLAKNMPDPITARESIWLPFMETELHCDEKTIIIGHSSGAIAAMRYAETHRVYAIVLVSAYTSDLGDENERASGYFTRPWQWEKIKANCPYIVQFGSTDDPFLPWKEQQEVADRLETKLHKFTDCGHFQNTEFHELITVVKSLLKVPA
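Material: RBBP9 protein. Amount: RBBP9 at 2.5 µM in dispensed solution, before mixing. Schedule: 30 min then 45 min, 25 °C. Medium: Tris buffer pH 8.0, NaCl, Pluronic. Measured by: fluorescence polarization. Measure: percent inhibition from mP, scaled between DMSO and no-protein wells. Replication: one well per compound.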
PRMT1 inh: blocks human protein arginine methyltransferase 1 | Q99873 | recombinant PRMT1, activity-based probe fluorescence polarization | inhibition, % at 2.79 µM | hit rate 1.3% among 370,000 | AID 652257;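 active = inhibition above about 21% made by adding two undisclosed values, limit read from the data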
Target sequence (Q99873 whole entry, looked up): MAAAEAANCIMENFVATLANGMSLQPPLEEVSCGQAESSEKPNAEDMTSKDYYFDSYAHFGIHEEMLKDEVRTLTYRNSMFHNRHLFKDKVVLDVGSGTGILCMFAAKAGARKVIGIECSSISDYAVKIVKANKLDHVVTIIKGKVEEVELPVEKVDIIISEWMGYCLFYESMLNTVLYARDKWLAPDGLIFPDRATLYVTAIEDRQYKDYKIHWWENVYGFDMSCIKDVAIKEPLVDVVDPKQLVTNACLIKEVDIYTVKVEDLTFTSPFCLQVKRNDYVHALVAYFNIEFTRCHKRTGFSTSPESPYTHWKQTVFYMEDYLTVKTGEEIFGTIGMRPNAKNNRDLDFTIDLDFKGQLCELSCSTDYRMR
PAD4 inh: PAD4 (human) enzyme inhibition; Q9UM07; recombinant PAD4, RCA probe fluorescence polarization; inhibition, % at 6.36 µM; hit rate 0.41% among 330,000; AID 485272;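 active = percent inhibition above a cutoff equal to the mean of all tested compounds plus 3 SD, cut at about 15% in these data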;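 note: 0% = PAD4 with RCA probe and DMSO and 100% = probe without PAD4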
GSTO1 inh conf: confirmation of human GSTO1 inhibitors; hit rate 54% among 2,400; shares compounds with GSTO1 counter; AID 2176; recombinant GSTO1, probe fluorescence polarization; inhibition, % at 5.96 µM;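 active = inhibition above the primary screen's cutoff, its mean inhibition plus 3 SD, cut at about 35% in these data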;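 note: loss of polarization as inhibitors block binding of rhodamine sulfonate ester activity probe; 0% = GSTO1 with DMSO and 100% = wells lacking GSTO1 enzyme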
GSTO1 recomb ABPP: inhibitors of recombinant human GSTO1. shares compounds with GSTO1 counter. gel ABPP SE-Rh probe fluorescence. inhibition, % at 1 µM. hit rate 30% among 130;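 active = inhibition of the enzyme GSTO1 above about 75%, limit read from the data; inactive = inhibition below that limit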
Starred values were filed as active, the others as inactive; · = not tested or not shown.

SMILES	GSTO1 counter	SIAE primary	RBBP9 inhibitor	PRMT1 inh	PAD4 inh	GSTO1 inh conf	others
Cc1ccccc1N=Cc1cccc(O)c1O	69.6*	·	-8.2	·	2.6	9.6
O=C(Nc1ccccc1)c1nc[nH]c1C(=O)Nc1ccccc1F	·	-8.6	·	-2.4	·	·
COc1cc(S(=O)(=O)N(Cc2ccc(C)cc2)Cc2ccco2)ccc1-n1cnnn1	5.9	2.0	5.9	-0.1	-3.0	·
CC(=O)c1cccc(Nc2nc3ccccc3n3cnnc23)c1	-3.6	-2.7	·	2.4	-5.3	·
COc1ccccc1CNC(=O)C1CCC(CNS(=O)(=O)c2ccc(C)cc2)CC1 (centres undefined)	-0.4	-2.0	·	0.6	-2.1	·
O=C(CCl)N(c1ccccc1)c1c[nH]c2ccccc12	70.1*	-1.2	-1.2	-1.2	3.2	78.0*	GSTO1 recomb ABPP=34.0
CCCN(CC(=O)Nc1ccccc1C)C(=O)CCl	80.7*	4.1	0.1	-0.6	-1.5	91.7*	GSTO1 recomb ABPP=4.0
NC(=S)N/N=C/c1coc2ccc(O)cc2c1=O	66.6*	13.2	-8.2	5.5	3.0	12.4
COc1ccc(S(=O)(=O)Nc2ccc(O)c3ccccc23)cc1	70.2*	2.2	3.2	22.9*	7.2	8.6
Nc1cc(Nc2ccccc2)c2nonc2c1[N+](=O)[O-]	-5.3	1.5	·	-3.4	-3.8	·
COc1cc(OC)c(NS(=O)(=O)c2cc(C(=O)OC(C)C(=O)NC3CC3)c(Cl)cc2Cl)cc1Cl (centres undefined)	46.4*	0.0	-10.0	0.0	-1.8	65.6*
COc1cccc(OCC(=O)N2CCCc3ccccc32)c1	1.5	-0.6	·	1.1	-8.0	·
O=C(CSc1nc2ccccc2o1)N/N=C/c1ccc(O)c(O)c1	56.8*	16.1	-7.0	19.7	2.1	11.5
COc1ccc(C(=O)NNC(=O)CSc2ccccc2)cc1	20.7	5.5	0.1	1.1	3.2	·
COc1ccc(N)cc1-n1c(C)ccc1C	44.6*	12.5	1.2	27.3*	10.3	5.9
Cc1sc(NC(=O)CSc2ncn(-c3ccccc3)n2)nc1-c1ccccc1	-3.7	-26.6	-9.7	4.3	1.7	·
O=C(CNC(=O)c1ccc(Br)o1)NCc1ccc(Cl)cc1	8.5	-0.8	·	-4.0	8.3	·
O=C(O)c1ccc(NC2=C(Cl)C(=O)c3ccccc3C2=O)cc1	79.1*	0.7	-10.9	13.1	-10.1	48.8*
CC1=NN(c2ccc(N)cc2)C(=O)C1	50.4*	9.9	0.5	7.1	-4.9	13.9
O=C(CSc1nnc(-c2ccncc2)n1Cc1ccco1)c1ccc(Cl)cc1	32.2	-0.5	-8.6	6.6	-6.0	·
CC(=O)NS(=O)(=O)c1ccc(NC(=O)c2ccc(Cl)cc2[N+](=O)[O-])cc1	5.9	-9.8	-6.8	-1.4	2.1	·
CCC(=O)N(C1=C(NC)C(=O)c2ccccc2C1=O)C(C)C	50.2*	-0.7	-2.3	-1.9	-5.5	12.6
Cc1ccc(C(=O)NC(=S)Nc2ccccc2C(F)(F)F)cc1C	-8.2	-9.5	-7.7	-0.9	-3.2	·
c1ccc2c(c1)nnn2-c1ncnc2sc3c(c12)CCCC3	-4.4	3.7	-1.5	-2.2	-2.8	·
c1ccc2c(c1)CCCN2Cc1nnc2n1CCCCC2	-1.5	-9.1	0.6	16.4	2.7	·
SMILES	GSTO1 counter	SIAE primary	RBBP9 inhibitor	PRMT1 inh	PAD4 inh	GSTO1 inh conf	others
CC(=O)c1cc2c(cc1NC(=O)c1cccc(S(=O)(=O)N3CCN(C)CC3)c1)OCO2	60.6*	-3.3	2.7	0.0	-15.2	21.8
COc1cc(C=NNc2ccc(S(=O)(=O)Nc3ccccc3C(=O)O)cc2[N+](=O)[O-])ccc1O	·	12.7	·	0.6	5.5	·
Cc1ccc(O)c(N=CC2=C(O)c3ccccc3C2=O)c1	68.4*	-0.6	-14.2	3.5	3.8	25.7
Cc1ccccc1C(=O)Nc1ccccc1	5.3	1.6	-3.1	-1.3	2.0	·
Cc1cccc(-c2nnc(SCCOc3ccc4c(C)cc(=O)oc4c3)o2)c1	40.2*	-5.0	0.2	1.2	-0.6	24.9
CN1/C(=C\C=Nc2ccc3ccccc3c2)C(C)(C)c2ccccc21	7.4	·	-0.3	·	-5.3	·
O=C(NCc1ccccc1)C1Nc2ccc(OC(F)(F)F)cc2C2C=CCC12 (centres undefined)	-1.5	9.7	·	12.5	-8.0	·
Cc1cc(COC(=O)C2N3C(=O)[C@@H](NC(=O)COc4ccccc4)[C@H]3SC2(C)C)on1 (some centres undefined)	5.2	-2.0	·	-1.1	-12.7	·
C/C(=N\Nc1cccc2cccnc12)c1ccc[nH]1	47.2*	7.2	6.2	6.5	-1.6	3.3
CCN(CC)CCNc1ncnc2c1[nH]c1ccc(OC)cc12	-0.8	·	-0.4	·	0.1	·
CCOC(=O)NC1(NCC(C)C)Oc2ccccc2O1	47.9*	8.1	3.4	17.8	0.7	2.5
CCc1ccccc1N1C(=O)CC(Sc2nccc(C)n2)C1=O (centres undefined)	1.5	1.8	·	13.8	1.1	·
COc1ccc2c(c1)oc(=O)c1cc(OC)ccc12	-10.4	-1.5	5.0	7.3	-8.2	·
Nc1c(C(=O)NCc2ccc3c(c2)OCO3)c2nc3ccccc3nc2n1CCCN1CCOCC1	50.0*	-0.5	-4.8	1.9	-14.6	-3.8
CCN=c1scc(C)n1/N=C/c1cc(Br)c(O)c(Br)c1	46.2*	11.9	3.1	-5.0	-2.0	21.2
COc1cc(NS(=O)(=O)c2ccc(NC(=O)c3ccc(Cl)cc3Cl)cc2)ncn1	-3.0	0.2	·	0.7	3.4	·
COc1cccc2c1NC(C(=O)O)C1CC=CC21 (centres undefined)	61.3*	·	-3.0	·	1.3	45.7*
COc1ccc(NC(=O)C(OC(=O)c2ccc([N+](=O)[O-])o2)c2ccccc2)cc1Cl (centres undefined)	50.1*	0.5	-6.1	2.5	-12.2	10.0
CCOC(=O)C1=C(N)Oc2cc(C)[nH]c(=O)c2C1c1ccncc1 (centres undefined)	-2.0	-0.6	-9.5	-5.5	3.1	·
COc1ccc2nc(C)cc(SCC(=O)N/N=C/c3ccc(O)c(O)c3)c2c1	51.3*	-5.0	-13.2	6.0	6.0	4.3
O=C(OCC(=O)N1CCCC1)c1cc([N+](=O)[O-])ccc1Cl	16.0	-0.3	·	-4.1	-0.7	·
Cc1c(C=O)c2ccccn2c1C(=O)c1ccc(F)cc1	38.9*	-2.2	·	2.6	-2.8	5.9
CCNC(=O)COC(=O)c1cc(-c2ccco2)nc2ccccc12	41.2*	16.8	-3.2	38.3*	3.1	8.3

Screening results from PubChem BioAssay.
